Measured values of several laboratories.
Each line is one published result; the experiments were not run side by side.

SMILES | cell line | test | system | setting | quantity | value
O=C(O)c1cccc2ccccc12 | K562 | cell growth or viability |  |  | IC50 | > 744 µM
C=C(C)C(O)Cc1c(O)c(CC=C(C)C)c2occ(-c3ccc(O)cc3)c(=O)c2c1O (centres unmarked) | K562 | cell growth or viability, MTT |  | 100 µg/mL | viability | 71.7%
CC[C@@H](C)[C@H](N)C(=O)N1Cc2ccccc2C1 | K562 | cell growth or viability, ATP luminescence |  | 60 µM | viability | 92%
Clc1ccc(COc2cncc(-c3cnn(C4CCNCC4)c3)c2)c(Cl)c1 | MDCK |  | Caco-2 |  | Papp | 10.9 ×10⁻⁶ cm/s
COc1ccccc1CN[C@H]1C2CCN(CC2)[C@H]1C(c1ccccc1)c1ccccc1 | human PBMC | cell growth or viability, MTS |  |  | CC50 | > 25 µM
CC(C)/N=C(\N)c1ccc(NC(=O)c2ccc(C(=O)Nc3ccc(/C(N)=N/C(C)C)cc3)cc2)cc1 | K562 | cell growth or viability |  |  | IC50 | 38.8 µM
CC(C)=CCc1c(O)c(CC=C(C)C)c2occ(-c3ccc(O)cc3)c(=O)c2c1O | K562 | cell growth or viability, MTT |  | 100 µg/mL | viability | 94%
Cc1cn([C@H]2C[C@H](N=[N+]=[N-])[C@@H](CO)O2)c(=O)[nH]c1=O | human PBMC | cell growth or viability |  |  | CC50 | > 100 µM
C#C[C@]1(COP(=O)(O)OP(=O)(O)OP(=O)(O)O)O[C@@H](n2cnc3c(N)nc(F)nc32)C[C@@H]1O | human PBMC |  | plasma | oral, 5 mg, single dose | half-life | 126 h
N[C@@H](CC(=O)N1CCN(C(c2ccc(F)cc2)c2ccc(F)cc2)CC1)C(=O)N1Cc2ccccc2C1 | K562 | cell growth or viability, ATP luminescence |  | 60 µM | viability | 7%
Cc1ccc2cccc(C(=O)O)c2c1 | K562 | cell growth or viability |  |  | IC50 | > 688 µM
